ChEMBL document CHEMBL3045304, “Sesquiterpene lactones with potential use as natural herbicide models. 2. guaianolides” (2000)
Activity calls are given as the source filed them. No cut-off for these calls is given here.

Tests used:
Lepidium sativum [1] = assay: Stimulation of root length of Lepidium sativum at 0.1 mM or 1 mM after 5 days relative to untreated control; type: functional
Lepidium sativum [2] = assay: Inhibition of hypocotyl length of Lepidium sativum at 0.1 mM or 1 mM after 5 days relative to untreated control; type: functional
Triticum aestivum [3] = assay: Stimulation of hypocotyl length of Triticum aestivum cv. Cortex (wheat) at 0.1 mM or 1 mM after 5 days relative to untreated control; type: functional
Outline: (§1)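 Wheat: 10 seeds per dish on filter paper with 5 mL test solution, 5 days in the dark at 25 °C, 10 replicates per concentration. Stock test solutions were 10^-3 or 10^-4 M in 10 mM MES, with lower levels made by dilution, all at pH 6.0. Parallel controls were run. Output is % difference from control.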

Solanum lycopersicum [4] = assay: Inhibition of root length of Solanum lycopersicum cv. Tres Cantos (tomato) at 0.1 mM or 1 mM after 5 days relative to untreated control; type: functional
Outline: (§2)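 Lettuce and tomato seeds, 25 per dish on filter paper, received 5 mL test solution. Incubation was 5 days in the dark at 25 °C, with four replicates per concentration. Solutions were made at 10^-3 or 10^-4 M in 10 mM MES, diluted serially, and adjusted to pH 6.0. Parallel controls were run. Results are % difference from control.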

Lactuca sativa [5] = assay: Inhibition of root length of Lactuca sativa cv. Roman (lettuce) at 0.1 mM or 1 mM after 5 days relative to untreated control; type: functional; outline: as §2
Lactuca sativa [6] = assay: Stimulation of hypocotyl length of Lactuca sativa cv. Roman (lettuce) at 0.1 mM or 1 mM after 5 days relative to untreated control; type: functional; outline: as §2
Lactuca sativa [7] = assay: Stimulation of germination of Lactuca sativa cv. Roman (lettuce) at 0.1 mM or 1 mM after 5 days relative to untreated control; type: functional; outline: as §2
Solanum lycopersicum [8] = assay: Stimulation of root length of Solanum lycopersicum cv. Tres Cantos (tomato) at 0.1 mM or 1 mM after 5 days relative to untreated control; type: functional; outline: as §2
Triticum aestivum [9] = assay: Stimulation of root length of Triticum aestivum cv. Cortex (wheat) at 0.1 mM or 1 mM after 5 days relative to untreated control; type: functional; outline: as §1
Lactuca sativa [10] = assay: Inhibition of germination of Lactuca sativa cv. Roman (lettuce) at 0.1 mM or 1 mM after 5 days relative to untreated control; type: functional; outline: as §2
Allium cepa [11] = assay: Stimulation of hypocotyl length of Allium cepa cv. Valenciana (onion) at 0.1 mM or 1 mM after 7 days relative to untreated control
Triticum aestivum [12] = assay: Inhibition of germination of Triticum aestivum cv. Cortex (wheat) at 0.1 mM or 1 mM after 5 days relative to untreated control; type: functional; outline: as §1
Lepidium sativum [13] = assay: Inhibition of germination of Lepidium sativum at 0.1 mM or 1 mM after 4 days relative to untreated control
Allium cepa [14] = assay: Stimulation of root length of Allium cepa cv. Valenciana (onion) at 0.1 mM or 1 mM after 7 days relative to untreated control
Allium cepa [15] = assay: Stimulation of germination of Allium cepa cv. Valenciana (onion) at 0.1 mM or 1 mM after 5 days relative to untreated control; type: functional
Triticum aestivum [16] = assay: Inhibition of hypocotyl length of Triticum aestivum cv. Cortex (wheat) at 0.1 mM or 1 mM after 5 days relative to untreated control; type: functional; outline: as §1
Solanum lycopersicum [17] = assay: Stimulation of hypocotyl length of Solanum lycopersicum cv. Tres Cantos (tomato) at 0.1 mM or 1 mM after 5 days relative to untreated control; type: functional; outline: as §2
Lepidium sativum [18] = assay: Stimulation of hypocotyl length of Lepidium sativum at 0.1 mM or 1 mM after 5 days relative to untreated control; type: functional
Allium cepa [19] = assay: Inhibition of hypocotyl length of Allium cepa cv. Valenciana (onion) at 0.1 mM or 1 mM after 7 days relative to untreated control
Lactuca sativa [20] = assay: Stimulation of root length of Lactuca sativa cv. Roman (lettuce) at 0.1 mM or 1 mM after 5 days relative to untreated control; type: functional; outline: as §2
Allium cepa [21] = assay: Inhibition of germination of Allium cepa cv. Valenciana (onion) at 0.1 mM or 1 mM after 5 days relative to untreated control; type: functional
Solanum lycopersicum [22] = assay: Inhibition of germination of Solanum lycopersicum cv. Tres Cantos (tomato) at 0.1 mM or 1 mM after 5 days relative to untreated control; type: functional; outline: as §2
Solanum lycopersicum [23] = assay: Stimulation of germination of Solanum lycopersicum cv. Tres Cantos (tomato) at 0.1 mM or 1 mM after 5 days relative to untreated control; type: functional; outline: as §2
Allium cepa [24] = assay: Inhibition of root length of Allium cepa cv. Valenciana (onion) at 0.1 mM or 1 mM after 5 days relative to untreated control; type: functional
Triticum aestivum [25] = assay: Stimulation of germination of Triticum aestivum cv. Cortex (wheat) at 0.1 mM or 1 mM after 5 days relative to untreated control; type: functional; outline: as §1
Solanum lycopersicum [26] = assay: Inhibition of hypocotyl length of Solanum lycopersicum cv. Tres Cantos (tomato) at 0.1 mM or 1 mM after 5 days relative to untreated control; type: functional; outline: as §2
Lactuca sativa [27] = assay: Inhibition of hypocotyl length of Lactuca sativa cv. Roman (lettuce) at 0.1 mM or 1 mM after 5 days relative to untreated control; type: functional; outline: as §2
Triticum aestivum [28] = assay: Inhibition of root length of Triticum aestivum cv. Cortex (wheat) at 0.1 mM or 1 mM after 5 days relative to untreated control; type: functional; outline: as §1
Lepidium sativum [29] = assay: Inhibition of root length of Lepidium sativum at 0.1 mM or 1 mM after 4 days relative to untreated control
Lepidium sativum [30] = assay: Inhibition of germination of Lepidium sativum at 0.1 mM or 1 mM after 5 days relative to untreated control; type: functional
Lepidium sativum [31] = assay: Inhibition of germination of Lepidium sativum at 0.1 mM or 1 mM after 4 days relative to untreated control; set-up: scale not given: the % may be the effect or the level left
Lepidium sativum [32] = assay: Inhibition of hypocotyl length of Lepidium sativum at 0.1 mM or 1 mM after 4 days relative to untreated control
Allium cepa [33] = assay: Inhibition of hypocotyl length of Allium cepa cv. Valenciana (onion) at 0.1 mM or 1 mM after 5 days relative to untreated control; type: functional
Allium cepa [34] = assay: Stimulation of germination of Allium cepa cv. Valenciana (onion) at 0.1 mM or 1 mM after 7 days relative to untreated control
Allium cepa [35] = assay: Stimulation of hypocotyl length of Allium cepa cv. Valenciana (onion) at 0.1 mM or 1 mM after 5 days relative to untreated control; type: functional
Allium cepa [36] = assay: Stimulation of root length of Allium cepa cv. Valenciana (onion) at 0.1 mM or 1 mM after 5 days relative to untreated control; type: functional

Row | SMILES | Activity (Lepidium sativum [1]) | inhibition (Lepidium sativum [2]) | Activity (Triticum aestivum [3]) | Activity (Lactuca sativa [6]) | Activity (Lactuca sativa [7]) | Activity (Solanum lycopersicum [8]) | Activity (Triticum aestivum [9]) | inhibition (Lactuca sativa [10]) | Activity (Allium cepa [11]) | inhibition (Triticum aestivum [12]) | Activity (Lepidium sativum [13]) | inhibition (Lepidium sativum [13]) | inhibition (INH) (Triticum aestivum [16]) | Activity (Solanum lycopersicum [17]) | Activity (Lepidium sativum [18]) | Activity (Lactuca sativa [20]) | inhibition (Allium cepa [21]) | Activity (Solanum lycopersicum [23]) | Activity (Triticum aestivum [25]) | inhibition (INH) (Lactuca sativa [27]) | other results
1 | C=C1C(=O)O[C@H]2[C@H]1C[C@@H](O)C(=C)[C@@H]1C[C@@H](O)C(=C)[C@@]12O | inactive | inactive | 20% | <20% | inactive | inactive | 20% | inactive | inactive | inactive | inactive | inactive | 20% | inactive | inactive | 20% | inactive | <20% | inactive | <20% | inhibition (Solanum lycopersicum [4]): inactive; inhibition (INH) (Lactuca sativa [5]): 20%; Activity (Allium cepa [14]): inactive; Activity (Allium cepa [15]): inactive; inhibition (Allium cepa [19]): inactive; inhibition (INH) (Solanum lycopersicum [22]): <20%; inhibition (Allium cepa [24]): inactive; inhibition (Solanum lycopersicum [26]): inactive; inhibition (INH) (Triticum aestivum [28]): 20%; inhibition (Lepidium sativum [29]): inactive
2 | C=C1CC[C@H]2C(=C)CC[C@@H](C(=C)CO)[C@H](O)[C@@H]12 | inactive | inactive | <20% | <20% | inactive | <20% | 20% | inactive | inactive | inactive | inactive | inactive | <20% | inactive | inactive | inactive | inactive | 20% | inactive | <20% | inhibition (INH) (Solanum lycopersicum [4]): <20%; inhibition (Lactuca sativa [5]): inactive; Activity (Allium cepa [14]): inactive; Activity (Allium cepa [15]): inactive; inhibition (Allium cepa [19]): inactive; inhibition (INH) (Solanum lycopersicum [22]): 20%; inhibition (Allium cepa [24]): inactive; inhibition (Solanum lycopersicum [26]): inactive; inhibition (INH) (Triticum aestivum [28]): 20%; inhibition (Lepidium sativum [29]): inactive
3 | C=C1CC[C@H]2[C@H](C)C(=O)O[C@@H]2[C@@]2(O)C(=C)[C@H](O)C[C@@H]12 | inactive | inactive | 20% | 20% | inactive | inactive | inactive | inactive | inactive | inactive | inactive | inactive | 20% | inactive | inactive | <20% | inactive | inactive | inactive | 20% | inhibition (Solanum lycopersicum [4]): inactive; inhibition (INH) (Lactuca sativa [5]): <20%; Activity (Allium cepa [14]): inactive; Activity (Allium cepa [15]): inactive; inhibition (Allium cepa [19]): inactive; inhibition (Solanum lycopersicum [22]): inactive; inhibition (Allium cepa [24]): inactive; inhibition (Solanum lycopersicum [26]): inactive; inhibition (Triticum aestivum [28]): inactive; inhibition (Lepidium sativum [29]): inactive
4 | C=C1[C@@H]2[C@H]3OC(=O)C(=C)[C@@H]3CCC(=C)[C@@H]2C[C@H]1O [ISOZALUZANIN C] | >40% | – | 20% | <20% | <20% | >40% | >40% | – | – | – | – | – | 20% | >40% | >40% | inactive | inactive | 20% | 20% | <20% | inhibition (INH) (Lepidium sativum [30]): >40%; inhibition (INH) (Solanum lycopersicum [4]): >40%; Activity (Lepidium sativum [31]): >40%; inhibition (Lactuca sativa [5]): inactive; inhibition (INH) (Lepidium sativum [32]): >40%; inhibition (INH) (Lactuca sativa [10]): <20%; inhibition (INH) (Triticum aestivum [12]): 20%; inhibition (INH) (Allium cepa [33]): >40%; Activity (Allium cepa [34]): inactive; Activity (Allium cepa [35]): >40%; inhibition (INH) (Solanum lycopersicum [22]): 20%; inhibition (INH) (Allium cepa [24]): >40%; Activity (Allium cepa [36]): >40%; inhibition (INH) (Solanum lycopersicum [26]): >40%; inhibition (INH) (Triticum aestivum [28]): >40%; inhibition (INH) (Lepidium sativum [29]): >40%
